Experimental data collected from several papers.
Lines come from different studies, so protocols differ.

Structure (SMILES) | test | system | conditions | endpoint | result
NCCOCC(=O)N1CCC[C@H](C(=O)NCc2nc(-c3ccc(C(F)(F)F)cc3)cs2)C1 | metabolic stability | male Sprague-Dawley rat, liver microsomes | 0.5 µM | microsomal CLint | < 3 µL/min/mg
CC(C)C[C@H](NC(=O)[C@H](CC(C)C)NC(=O)[C@H](Cc1c[nH]c2ccccc12)NC(=O)[C@H](CCC(=O)O)NC(=O)[C@@H](NC(=O)[C@H](Cc1ccccc1)NC(=O)[C@H](CCC(=O)O)NC(=O)[C@H](CCCCNC(=O)COCCOCCNC(=O)COCCOCCNC(=O)CC[C@H](NC(=O)CCCCCCCCCCCCCCCCCCC(=O)O)C(=O)O)NC(=O)[C@H](C)NC(=O)[C@H](CCCCN)NC(=O)[C@H](CCCCN)NC(=O)[C@H](CCC(=O)O)NC(=O)[C@H](CC(=O)O)NC(=O)[C@H](CC(C)C)NC(=O)[C@H](Cc1ccc(O)cc1)NC(=O)[C@H](CCCCN)NC(=O)[C@H](CO)NC(=O)[C@H](Cc1ccc(O)cc1)NC(=O)[C@H](CC(=O)O)NC(=O)[C@H](CO)NC(=O)[C@@H](NC(=O)[C@H](Cc1ccccc1)NC(=O)[C@@H](NC(=O)CNC(=O)[C@H](CCC(N)=O)NC(=O)C(C)(C)NC(=O)[C@@H](N)Cc1c[nH]cn1)[C@@H](C)O)[C@@H](C)O)C(C)C)C(=O)N[C@@H](CCC(=O)O)C(=O)NCC(=O)NCC(=O)N1CCC[C@H]1C(=O)N[C@@H](CO)C(=O)N[C@@H](CO)C(=O)NCC(N)=O |  | human, plasma | subcutaneous, 16 mg, multiple doses, patients | CL/F | 0.5 mL/min
C[C@]1(O)CCCN(c2nc(Nc3ccc(S(=O)(=O)N[C@@H]4CCN(CC5CCN(c6ccc(C7CCC(=O)NC7=O)cc6F)CC5)C[C@H]4F)cc3F)ncc2C(F)(F)F)C1 (stereo partly shown) | metabolic stability | human, liver microsomes | 1 µM | scaled CLint | 22 mL/min/kg
C[C@@H](Oc1ccc(S(C)(=O)=O)cc1C(=O)N1C[C@@H]2C[C@]2(c2cc(C(F)(F)F)on2)C1)C(F)(F)F |  | human, plasma | oral, 10 mg, single dose, fasted | CL/F | 82.9 mL/min
c1cc(-c2ccc3ncnc(NC4CCOCC4)c3c2)cc(N2CCOCC2)c1 | shake flask | aqueous buffer | pH 7.4 | logD | 3.3
CC1(C)NC(=O)N(c2ccc(F)c(CC(F)(F)F)c2)C1=O | HPLC |  | pH 7.4 | chromatographic logD | 2.7
C[C@H]1[C@@H](C(=O)NCc2nc(-c3ccc(C#N)cc3)cs2)CCCN1C(=O)[C@H]1CCC(=O)O1 | metabolic stability | male Sprague-Dawley rat, liver microsomes | 0.5 µM | microsomal CLint | 24 µL/min/mg
C=CC(=O)NC1CCN(c2ncc3ncnc(Nc4ccc(Oc5ccc6c(c5)ncn6C)c(C)c4)c3n2)CC1 |  | male human, plasma | intravenous, 100 µg, single dose, healthy volunteers | clearance | 106 mL/min
N[C@@H](COCC(=O)N1CCC[C@H](C(=O)NCc2nc(-c3ccc(C(F)(F)F)cc3)cs2)C1)c1ccccc1 | metabolic stability | human, liver microsomes | 0.5 µM | microsomal CLint | 65 µL/min/mg
CC1(C)NC(=O)N(c2ccc3c(c2)OC(F)(F)O3)C1=O | HPLC |  | pH 7.4 | chromatographic logD | 2.5
COc1ccc2c(c1)CN(C(=O)CCN1CCC(Cc3ccccc3)CC1)CC[S@@+]2[O-] |  | male human, plasma | intravenous, 0.4 mg/kg, healthy volunteers | clearance | 162 mL/min
CC1(C)NC(=O)N(c2cc(C(F)(F)F)c(F)cc2C#N)C1=O | HPLC |  | pH 7.4 | chromatographic logD | 2.8
Cc1cc(S(=O)(=O)N[C@H]2CC[C@H](N3CCN(CC4CCN(c5cccc6c5n(C)c(=O)n6C5CCC(=O)NC5=O)CC4)CC3)CC2)ccc1Nc1ncc(C(F)(F)F)c(N2CCC[C@](C)(O)C2)n1 (stereo partly shown) | metabolic stability | human, liver microsomes | 1 µM | scaled CLint | 33 mL/min/kg
O=c1c2c([nH]c3cc(OC(F)(F)F)ccc13)CCCC2 | metabolic stability | human, liver microsomes | 1 µM, pH 7.4 | microsomal CLint | 173 µL/min/mg
O=C1NC(CF)(CF)C(=O)N1c1ccc(F)c(C(F)(F)F)c1 | HPLC |  | pH 7.4 | chromatographic logD | 3
c1cc(-c2ccc3ncnc(Nc4ncco4)c3c2)nc(N2CCOCC2)c1 | shake flask | aqueous buffer | pH 7.4 | logD | 3.1

Structure (SMILES) | test | system | conditions | endpoint | result
CCONC(=O)N1CCC[C@H](C(=O)NCc2nc(-c3ccccc3)cs2)C1 | metabolic stability | human, liver microsomes | 0.5 µM | microsomal CLint | 10 µL/min/mg
Cc1cc(S(=O)(=O)NC2CC(N3CC[C@@H](OC4CN(c5cccc6c5n(C)c(=O)n6C5CCC(=O)NC5=O)C4)[C@H](F)C3)C2)ccc1Nc1ncc(C(F)(F)F)c(N2CCC[C@](C)(O)C2)n1 (stereo partly shown) | metabolic stability | human, liver microsomes | 1 µM | scaled CLint | 28 mL/min/kg
CN1CCN(c2cccc(-c3ccc4ncnc(Nc5ncco5)c4c3)c2)CC1 | shake flask | aqueous buffer | pH 7.4 | logD | 3.3
COCC(=O)N1CCC[C@H](C(=O)NCc2nc(-c3cncnc3)cs2)C1 | metabolic stability | human, liver microsomes | 0.5 µM | microsomal CLint | < 7 µL/min/mg
CCN(CC)CCCOc1ccc2c(=O)c3c([nH]c2c1)CCCC3 | metabolic stability | human, liver microsomes | 1 µM, pH 7.4 | microsomal CLint | 5.53 µL/min/mg
CC1(C(F)F)NC(=O)N(c2ccc(F)c(C(F)(F)F)c2)C1=O (stereo not shown) | HPLC |  | pH 7.4 | chromatographic logD | 3.2
CCOCC(=O)N1CC[C@@H](C)[C@H](C(=O)NCc2nc(-c3ccc(C)nc3)cs2)C1 (racemic) | metabolic stability | human, liver microsomes | 0.5 µM | microsomal CLint | 6.9 µL/min/mg
CC1(C)NC(=O)N(c2ccc(F)c(F)c2)C1=O | HPLC |  | pH 7.4 | chromatographic logD | 1.8
c1cc(-c2ccc3ncnc(Nc4ncco4)c3c2)cc(N2CC3CCC(C2)O3)c1 | shake flask | aqueous buffer | pH 7.4 | logD | > 3.6
CCC(F)(F)c1cc(N2C(=O)NC(C)(C)C2=O)ccc1F | HPLC |  | pH 7.4 | chromatographic logD | 2.9
O=c1c2ccc(Oc3ccc(OC(F)(F)F)cc3)cc2[nH]c2ccc(Cl)c(F)c12 | metabolic stability | human, liver microsomes | 1 µM, pH 7.4 | microsomal CLint | 9.02 µL/min/mg
CCONC(=O)N1CCC[C@H](C(=O)N[C@H](C)c2nc(-c3ccc(C#N)cc3)cs2)C1 | metabolic stability | male Sprague-Dawley rat, liver microsomes | 0.5 µM | microsomal CLint | 29 µL/min/mg
Cc1cc(S(=O)(=O)NC2CC(N3CCN(CC4CCN(c5ccc6c(c5F)n(C)c(=O)n6C5CCC(=O)NC5=O)CC4)CC3)C2)ccc1Nc1ncc(C(F)(F)F)c(N2CCCC(C)(O)C2)n1 (stereo not shown) | metabolic stability | human, liver microsomes | 1 µM | scaled CLint | 22 mL/min/kg
CC(C)(N)COCC(=O)N1CCC[C@H](C(=O)NCc2nc(-c3ccc(C(F)(F)F)cc3)cs2)C1 | metabolic stability | human, liver microsomes | 0.5 µM | scaled CLint | < 4 mL/min/kg
Cc1cc(N2C(=O)NC(C)(C)C2=O)cc(C(F)(F)F)n1 | HPLC |  | pH 7.4 | chromatographic logD | 2.2
